Assay results from different studies.
Compare with care: the assays were run in different laboratories.
Target: Ephrin type-B receptor 1 (EPHB1, Homo sapiens, UniProt P54762)
Residues used in one study (P54762 18-984): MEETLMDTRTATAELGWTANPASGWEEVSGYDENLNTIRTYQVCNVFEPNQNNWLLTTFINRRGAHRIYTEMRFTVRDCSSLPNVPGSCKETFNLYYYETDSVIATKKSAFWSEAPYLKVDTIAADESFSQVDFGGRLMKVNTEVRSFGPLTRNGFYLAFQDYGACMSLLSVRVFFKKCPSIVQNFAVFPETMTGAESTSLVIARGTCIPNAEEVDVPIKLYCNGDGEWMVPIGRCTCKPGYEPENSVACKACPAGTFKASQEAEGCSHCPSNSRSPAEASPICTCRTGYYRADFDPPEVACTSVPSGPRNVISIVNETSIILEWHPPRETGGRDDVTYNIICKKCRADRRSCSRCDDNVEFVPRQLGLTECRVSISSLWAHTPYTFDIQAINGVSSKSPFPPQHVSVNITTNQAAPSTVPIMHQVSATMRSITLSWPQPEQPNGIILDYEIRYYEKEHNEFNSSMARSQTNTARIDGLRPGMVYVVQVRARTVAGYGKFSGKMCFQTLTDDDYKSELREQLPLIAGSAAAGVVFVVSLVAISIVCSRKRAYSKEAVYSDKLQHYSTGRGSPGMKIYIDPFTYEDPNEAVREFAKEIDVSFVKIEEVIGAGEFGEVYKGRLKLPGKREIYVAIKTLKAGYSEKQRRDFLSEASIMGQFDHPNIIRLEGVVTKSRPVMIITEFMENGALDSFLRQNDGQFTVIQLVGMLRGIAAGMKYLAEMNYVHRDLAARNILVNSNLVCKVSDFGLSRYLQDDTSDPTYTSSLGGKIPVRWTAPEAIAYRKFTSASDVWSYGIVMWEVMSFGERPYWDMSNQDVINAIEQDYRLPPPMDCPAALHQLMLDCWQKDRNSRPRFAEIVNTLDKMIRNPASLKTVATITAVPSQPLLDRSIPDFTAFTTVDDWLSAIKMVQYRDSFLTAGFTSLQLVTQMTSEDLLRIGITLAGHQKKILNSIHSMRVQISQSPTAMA

| SMILES | test | setting | measurement | result |
| --- | --- | --- | --- | --- |
| COc1cc(Cl)c(C(=O)N[C@@H](CN[C@H]2CC[C@@H](N)CC2)Cc2ccc(C#N)cc2)cc1-c1ccc(CN[C@H](C)c2ccc(C)cc2)o1 | enzyme activity, inhibitor | 1 µM | remaining activity | 122% |
| O=C1Nc2ccc(Cl)cc2C1=Cc1cc(Cl)c(O)c(Cl)c1 | cell-free assay | 0.5 µM | remaining signal | 91% |
| Cc1cnc(NC2CCOCC2)nc1-n1cnc(C(=O)NC(CN)c2cc(F)cc(Cl)c2)c1 (centres unmarked) | enzyme activity, inhibitor, radiometric | 1 µM | remaining activity | 125% |
| COc1cc(-c2cc(-c3ccc(N4CCNCC4)cc3)cnc2C)cc(OC)c1OC | enzyme activity, inhibitor | 1 µM | inhibition | 6% |
| COc1cc2ncnc(Nc3ccc(Oc4ccccc4)c(C)c3C)c2cc1OC | enzyme activity, inhibitor | 1 µM | inhibition | 3% |
| CCC(=N\O)/C(C)=C/c1ccc(F)cc1 | cell-free assay, competition with immobilised ligand | 1 µM | remaining binding | 100% |
| FC(F)c1nc2ccccc2n1-c1nc(N2CCOCC2)nc(N2CCOCC2)n1 | enzyme activity, inhibitor | 10 µM | remaining activity | 96% |
| O=C(NC[C@@H]1[C@H]2CN(C(=O)OCc3cc(C(F)(F)F)cc(C(F)(F)F)c3)C[C@@H]12)c1ccc2[nH]nnc2c1 | cell-free assay, competition with immobilised ligand | 1 µM | remaining binding | 100% |
| CC/C(=N\NC(=O)NCc1cccc(O)c1)c1ccc(O)c(C)c1O | enzyme activity, inhibitor | 0.1 µM | inhibition | -1% |
| CC(C)(O)[C@H]1CC[C@H](Nc2ccc3ncc(-c4cccc(C(F)(F)F)c4)n3n2)CC1 | enzyme activity, inhibitor | 1 µM | remaining activity | 85% |
| Cc1ccc(C(=O)NCc2ccsc2)cc1C#Cc1cn(C(C)C)c2ncnc(N)c12 | enzyme activity, inhibitor | 1 µM | activity vs control | 12% |
| CO[C@@H](C)c1c(Nc2ccc([C@@H](N(C)C(=O)C3CCS(=O)(=O)CC3)C(F)(F)F)cc2)cnc2cc(Cl)nn12 | cell-free assay, competition with immobilised ligand | 1 µM | remaining binding | 92% |
| CNC(=O)c1cc(Oc2ccc(NC(=O)Nc3ccc(Cl)c(C(F)(F)F)c3)cc2)ccn1 | cell-free assay | 0.5 µM | remaining signal | 102% |
| O=C(NCc1ncc(C(F)(F)F)cc1Cl)c1ccc2c(c1)C1(CCS(=O)(=O)CC1)[C@@H](C1CC1)N2S(=O)(=O)c1ccc(F)cc1 | cell-free assay, competition with immobilised ligand | 1 µM | remaining binding | 100% |
| Nc1ncnc2occ(-c3ccc(NC(=O)Nc4cc(C(F)(F)F)ccc4F)cc3)c12 | cell-free assay | 20 µM | remaining signal | 0% |
| COc1cc(Nc2c(C#N)cnc3cc(OCCCN4CCN(C)CC4)c(OC)cc23)c(Cl)cc1Cl | cell-free assay | 0.5 µM | remaining signal | 11.8% |
| O=C(Nc1ccc(Oc2ccc(F)cc2)cc1)N1CCc2ncccc2[C@H]1c1ccc(F)cc1 | cell-free assay, competition with immobilised ligand | 1 µM | remaining binding | 100% |
| COc1cc(Nc2cnc(C#N)c(O[C@H](C)CN(C)C)n2)ncc1-c1cnn(C)c1 | enzyme activity, inhibitor, radiometric | 1 µM | remaining activity | 100% |
| Cc1c(NC(=O)c2cc(C(N)=O)nc3cc(F)ccc23)c(C(F)(F)F)nn1Cc1ccc(C#N)cc1 | cell-free assay, competition with immobilised ligand | 1 µM | remaining binding | 66% |
| CCCS(=O)(=O)Nc1ccc(F)c(C(=O)c2c[nH]c3ncc(-c4ccc(Cl)cc4)cc23)c1F | enzyme activity, inhibitor | 1 µM | inhibition | < 10% |
| O=C1NC(c2ccccn2)Sc2ccccc21 (centres unmarked) | cell-free assay, competition with immobilised ligand | 1 µM | remaining binding | 90% |
| CCN(CC)CCNC(=O)c1c(C)[nH]c(/C=C2\C(=O)Nc3ccc(F)cc32)c1C | enzyme activity, inhibitor | 0.3 µM | inhibition | 34% |
| Cc1cc(NC(=O)c2cccc3cc(-c4cccc5[nH]nc(N)c45)ccc23)ccc1F | enzyme activity, inhibitor | 0.1 µM | activity vs control | 127% |
| N#CCCc1ccc2c(c1)-c1[nH]c3ccc([N+](=O)[O-])cc3c1CC(=O)N2 | cell-free assay | 0.5 µM | remaining signal | 99.1% |
| Cc1ccc(Nc2nccc(N(C)c3ccc4c(C)n(C)nc4c3)n2)cc1S(N)(=O)=O | enzyme activity, inhibitor | 10 µM | inhibition | 63% |
| O=C(N1CCS(=O)(=O)CC1)N1C[C@H](c2ccc(OC(F)(F)F)cc2)C[C@H](c2nc(C3CC3)no2)C1 | cell-free assay, competition with immobilised ligand | 1 µM | remaining binding | 100% |
| Cc1ccc(NC(=O)c2ccc(C)c(C(F)(F)F)c2)cc1C#Cc1nn(C2CCC(O)CC2)c2ncnc(N)c12 (centres unmarked) | cell-free assay | 10 µM | remaining signal | -1% |
| O=C(Nc1cnn(-c2csc(C(=O)NC3COC3)c2)c1)Nc1ccccc1Cl | enzyme activity, inhibitor | 5 µM | remaining activity | 100% |
| CC(C)(C)c1nc(-c2cccc(NS(=O)(=O)c3c(F)cccc3F)c2F)c(-c2ccnc(N)n2)s1 | enzyme activity, inhibitor, radiometric | 1 µM | remaining activity | 94% |
